Converted amounts (≈) assume the structure as drawn.
Legend:
Bacillus subtilis = assay: Antibacterial activity against Bacillus subtilis after overnight incubation by agar well diffusion assay; format: functional
HCT-116 = assay: Cytotoxicity against human HCT116 cells after 24 to 72 hrs by MTT assay; format: functional, cell-based
Outline: (§1)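 Cells (from Kunming Medical University) seeded at 5 × 10^4 cells/mL, preincubated 24 h at 37 °C, then given graded concentrations of test chemical in DMSO; cisplatin as positive control. MTT staining after 24, 48 and 72 h, OD 492 nm versus negative control; IC50 = concentration giving 50% cell death, from concentration–viability plot.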

CFPAC-1 = assay: Cytotoxicity against human CFPAC-1 cells after 24 to 72 hrs by MTT assay; format: functional, cell-based; outline: as §1
Staphylococcus aureus = assay: Antibacterial activity against Staphylococcus aureus ATCC 29213 after overnight incubation by agar well diffusion assay; format: functional
[1] = Cytotoxicity against human MDA-MB-435S cells after 24 to 72 hrs by MTT assay; format: functional, cell-based; outline: as §1
B16 = assay: Cytotoxicity against mouse B16 cells after 24 to 72 hrs by MTT assay; format: functional, cell-based; outline: as §1
Micrococcus luteus = assay: Antibacterial activity against Micrococcus luteus after overnight incubation by agar well diffusion assay; format: functional
ACHN = assay: Cytotoxicity against human ACHN cells after 24 to 72 hrs by MTT assay; format: functional, cell-based; outline: as §1

Row | SMILES | MIC (Bacillus subtilis) | IC50 (HCT-116) | IC50 (CFPAC-1) | MIC (Staphylococcus aureus) | IC50 [1] | IC50 (B16) | MIC (Micrococcus luteus) | IC50 (ACHN)
1 | CC(=O)C[C@]12C(=O)c3cccc(O)c3C(=O)[C@H]1[C@@]1(O[C@H](C)CC(=O)[C@H]1O)O[C@@H]1CC(=O)O[C@@H]12 [GRISEUSIN G] | 1.33 µg/mL (≈ 2.9 µM) | 580 nM | 420 nM | 0.8 µg/mL (≈ 1.75 µM) | 690 nM | 370 nM | 1.47 µg/mL (≈ 3.21 µM) | 460 nM
2 | O=C(O)c1cn(C2CC2)c2cc(N3CCNCC3)c(F)cc2c1=O [CIPROFLOXACIN] | 0.64 µg/mL (≈ 1.93 µM) |  |  | 0.28 µg/mL (≈ 0.845 µM) |  |  | 1.19 µg/mL (≈ 3.59 µM) | 
3 | CC(=O)C[C@]12C(=O)c3cccc(O)c3C(=O)[C@H]1[C@@]1(O[C@H](C)C[C@H](O)[C@H]1O)O[C@@H]1CC(=O)O[C@@H]12 [GRISEUSIN F] | 1.65 µg/mL (≈ 3.58 µM) | 700 nM | 640 nM | 0.91 µg/mL (≈ 1.98 µM) | 820 nM | 430 nM | 1.27 µg/mL (≈ 2.76 µM) | 550 nM
